Experimental findings from ChEMBL document CHEMBL3817827, “5-Substituted 3-chlorokenpaullone derivatives are potent inhibitors of Trypanosoma brucei bloodstream forms” (Bioorg Med Chem, 2016) are described below.

Molecules are shown by their SMILES. The source made the active and inactive calls. No cut-off for these calls is given here. Bounds are passed on as bounds.

One data set deals with Trypanosoma brucei. The data set can be described thus: Inhibition of Trypanosoma brucei recombinant His-tagged TryS expressed in Escherichia coli BL21 (DE3) assessed as residual enzyme activity by measuring inorganic phosphate release at 30 uM after 15 mins by malachite green dye based end-point assay. A digest of the protocol: (§1)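 His-tagged TryS expressed in E. coli BL21(DE3), Ni-NTA then gel filtration/ion exchange purified. Reaction buffer: 100 mM HEPES pH 7.4, 5 mM DTT, 10 mM MgSO4, 0.5 mM EDTA, 9 mM NaCl, 10% DMSO; 150 µM ATP, 2 mM spermidine; glutathione 0.05 (Tb), 0.57 (Tc), 0.25 mM (Li). Stopped at 15 min, malachite green phosphate read at 650 nm, blank-corrected versus DMSO; screen at 30 µM, IC50 if >50% inhibition.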

The next data set concerns Trypanosoma cruzi. The data set can be described thus: Inhibition of Trypanosoma cruzi recombinant His-tagged TryS expressed in Escherichia coli BL21 (DE3) assessed as residual enzyme activity by measuring inorganic phosphate release at 30 uM after 15 mins by malachite green dye based end-point assay. A digest of the protocol:
as §1

Data set [1] in a line: Inhibition of Leishmania infantum recombinant His-tagged TryS expressed in Escherichia coli BL21 (DE3) assessed as inorganic phosphate release after 15 mins by malachite green dye based end-point assay. Put shortly: as §1
Data set [2] relates to Trypanosoma brucei brucei. The data set can be described thus: Antitrypanosomal activity against bloodstream forms of Trypanosoma brucei brucei 427 stably transfected with pHD449 plasmid assessed as parasite viability at 5 uM after 24 hrs by propidium iodide staining based flow cytometry. Type of data set: functional. On the technique in general: A flow cytometer gives signals particle by particle.

Data set [3] in a line: Inhibition of Trypanosoma cruzi recombinant His-tagged TryS expressed in Escherichia coli BL21 (DE3) assessed as inorganic phosphate release after 15 mins by malachite green dye based end-point assay. A digest of the protocol: as §1
Data set [4] deals with Trypanosoma brucei brucei. As to the kind of experiment: Antitrypanosomal activity against bloodstream forms of Trypanosoma brucei brucei 427 stably transfected with pHD449 plasmid assessed as reduction in parasite viability after 24 hrs by propidium iodide staining based flow cytometry. The format is functional, organism-based. Particulars: Trypanosoma brucei, 427, 24 h.

Data set [5] is described as follows: Selectivity index, ratio of EC50 for mouse J774 cells to EC50 for bloodstream forms of Trypanosoma brucei brucei 427 stably transfected with pHD449 plasmid. The format is toxicity, cell-based. Particulars: read-out: Ratio EC50.
A further data set has as its system Leishmania infantum. As to the kind of experiment: Inhibition of Leishmania infantum recombinant His-tagged TryS expressed in Escherichia coli BL21 (DE3) assessed as residual enzyme activity by measuring inorganic phosphate release at 30 uM after 15 mins by malachite green dye based end-point assay. Put shortly: as §1
The nature of data set [6]: Aqueous solubility of compound in phosphate buffer at 0.25 mg at pH 7.4 after 48 hrs by HPLC based shake flask method. The format is physicochemical.
A further data set has as its system Asteroidea. The data set can be described thus: Inhibition of M phase starfish oocytes CDK1/cyclin B at 10 uM using histone H1 as substrate after 30 mins by scintillation counting method. A digest of the protocol: (§2)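 Radiometric kinase assay with 15 µM ATP, 30 min at 30 °C in buffer A (10 mM MgCl2, 1 mM EGTA, 1 mM DTT, 25 mM Tris-HCl pH 7.5, 50 µg/mL heparin); BSA 0.15 mg/mL added except for CDK2. Substrates: histone H1 (CDK1, CDK2, CDK5), CDK7/9-Tide (CDK9), RS peptide (DYRK1A, CLK1), GS-1 (GSK-3). Stopped onto P81 paper, acid-washed, scintillation counted; activity as % of DMSO control.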

For data set [7], the target named is CDK2/Cyclin A2 (Homo sapiens) (UniProt P24941+P20248). The data set can be described thus: Inhibition of human recombinant CDK2/cyclin A at 10 uM using histone H1 as substrate after 30 mins by scintillation counting method. Type of data set: protein-complex assay. Put shortly: as §2
The target in data set [8] is Cyclin-dependent kinase 5/CDK5 activator 1 (Homo sapiens) (UniProt Q00535+Q15078). As to the kind of experiment: Inhibition of human recombinant CDK5/p25 expressed in Escherichia coli at 10 uM using histone H1 as substrate after 30 mins by scintillation counting method. Put shortly: as §2
Chain of Cyclin-dependent kinase 5/CDK5 activator 1 (Homo sapiens) (Q00535 whole entry): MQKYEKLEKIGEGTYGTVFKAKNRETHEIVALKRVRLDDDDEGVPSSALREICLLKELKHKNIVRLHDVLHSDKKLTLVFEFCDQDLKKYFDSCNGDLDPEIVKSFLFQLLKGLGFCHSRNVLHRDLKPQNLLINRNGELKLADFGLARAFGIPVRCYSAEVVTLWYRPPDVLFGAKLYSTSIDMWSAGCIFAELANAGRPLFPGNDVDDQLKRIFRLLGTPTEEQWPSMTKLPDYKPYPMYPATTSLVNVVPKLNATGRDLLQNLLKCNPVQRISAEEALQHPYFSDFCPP
Chain of Cyclin-dependent kinase 5/CDK5 activator 1 (Homo sapiens) (Q15078 99-307 partner limits assumed): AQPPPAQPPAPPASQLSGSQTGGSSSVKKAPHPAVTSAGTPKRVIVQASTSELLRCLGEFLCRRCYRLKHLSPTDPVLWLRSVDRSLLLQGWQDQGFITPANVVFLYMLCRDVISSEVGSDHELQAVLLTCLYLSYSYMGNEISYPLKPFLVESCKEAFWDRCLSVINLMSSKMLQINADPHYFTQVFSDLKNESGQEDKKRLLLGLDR
Data set [9] addresses CDK9/cyclin T1 (Homo sapiens) (UniProt O60563+P50750). As to the kind of experiment: Inhibition of human recombinant CDK9/cyclinT expressed in insect cells at 10 uM using CDK7/9-Tide as substrate after 30 mins by scintillation counting method. Put shortly: as §2
Data set [10] deals with Glycogen synthase kinase-3 (Sus scrofa) (UniProt B2LUN4+I6LNT8). As to the kind of experiment: Inhibition of porcine brain GSK-3alpha/beta at 10 uM using GS-1 as substrate after 30 mins by scintillation counting method. Put shortly: as §2
The species named for the next data set is Sus scrofa. The data set can be described thus: Inhibition of porcine brain CK1delta/epsilon at 10 uM using CKS peptide as substrate after 30 mins by scintillation counting method. A digest of the protocol:
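Native porcine brain CK1δ/ε purified on axin 2-sepharose, assayed with 0.67 µg CKS peptide and 15 µM ATP, 30 min at 30 °C; phosphate incorporation captured on P81 paper, counted by scintillation, expressed as % of activity without inhibitor.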

The target of data set [11] is Dual specificity protein kinase CLK1 (Mus musculus) (UniProt P22518). As to the kind of experiment: Inhibition of GST-tagged mouse recombinant CLK1 expressed in Escherichia coli at 10 uM after 30 mins by scintillation counting method. A digest of the protocol: as §2
Chain of Dual specificity protein kinase CLK1 (Mus musculus) (P22518 whole entry, looked up): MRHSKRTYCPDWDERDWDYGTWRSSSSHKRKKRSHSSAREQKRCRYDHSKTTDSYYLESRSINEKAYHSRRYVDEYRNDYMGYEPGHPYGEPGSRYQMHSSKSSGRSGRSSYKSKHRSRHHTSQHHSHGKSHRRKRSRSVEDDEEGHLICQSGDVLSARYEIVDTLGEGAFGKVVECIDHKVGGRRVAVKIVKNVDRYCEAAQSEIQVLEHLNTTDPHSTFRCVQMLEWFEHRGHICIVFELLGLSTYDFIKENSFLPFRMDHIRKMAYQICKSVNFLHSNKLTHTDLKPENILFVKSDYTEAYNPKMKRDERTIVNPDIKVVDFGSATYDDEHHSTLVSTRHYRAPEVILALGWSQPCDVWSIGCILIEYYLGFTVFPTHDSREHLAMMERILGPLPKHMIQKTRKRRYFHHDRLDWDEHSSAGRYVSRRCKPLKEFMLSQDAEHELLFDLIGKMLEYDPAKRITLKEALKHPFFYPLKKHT
Data set [12] deals with Dual specificity tyrosine-phosphorylation-regulated kinase 1A (Homo sapiens) (UniProt Q13627). The data set can be described thus: Inhibition of GST-tagged human recombinant DYRK1A expressed in Escherichia coli at 10 uM after 30 mins by scintillation counting method. A digest of the protocol: as §2

Consider `O=C(CN1C(=O)Cc2c([nH]c3ccc(Br)cc23)-c2ccc(Cl)cc21)NCc1ccncc1`, for which the Activity in the data set with Trypanosoma brucei was found to be 65.2%; in the data set with Trypanosoma cruzi, 58.1%; in [2], 49.1%. For the same molecule, in [1], the IC50 (as a rule, the point on the concentration scale where inhibition reaches its midpoint) was 1.2 µM.

Take `O=C(CN1C(=O)Cc2c([nH]c3ccc(Br)cc23)-c2ccc(Cl)cc21)NCc1ccc(Cl)c(Cl)c1`: the Activity with Trypanosoma brucei amounted to 42%. For the same molecule, the IC50 in [3] was found to be 9 µM; in data set [1] it was 19 µM. Further, the EC50 (commonly the concentration that produces a half-maximal response) in [4] came out at 0.84 µM. Also, the selectivity ratio in data set [5] is 12.

In the case of `O=C(CN1C(=O)Cc2c([nH]c3ccc(Br)cc23)-c2ccc(Cl)cc21)NCc1cccnc1`, the Activity in the data set on Trypanosoma brucei amounted to 64.8%; in data set [2], 59.4%. In addition, the IC50 in data set [3] stood at 9 µM; in data set [1] it was 11 µM.

`O=C(CN1C(=O)Cc2c([nH]c3ccc(Br)cc23)-c2ccc(Cl)cc21)NCc1ccc(Cl)cc1`: the results for the Activity in the data set on Trypanosoma brucei and with Leishmania infantum were 50.1% and 109%, respectively. The IC50 in data set [3] worked out at 11 µM. For the same molecule, the EC50 in [4] came out at 0.8 µM. In addition, the selectivity ratio in data set [5] was greater than 62.

Consider `Cc1ccc(CNC(=O)CN2C(=O)Cc3c([nH]c4ccc(Br)cc34)-c3ccc(Cl)cc32)cc1`, for which the results for the Activity in the data set on Trypanosoma brucei and in the data set on Leishmania infantum were 53.7% and 48.6%, respectively. In addition, the IC50 in [3] worked out at 9 µM. In addition, in [4], the EC50 turned out to be 0.3 µM. Further, the selectivity ratio in [5] is greater than 167. Besides, the thermodynamic solubility (commonly solubility found after equilibrating the solid with the medium) at 48 h in data set [6] is less than 0.48 µM.

With `CNCCNC(=O)CN1C(=O)Cc2c([nH]c3ccc(C(F)(F)F)cc23)-c2ccccc21`, the Activity in the data set with Trypanosoma brucei was 70%; in the data set with Trypanosoma cruzi it was 44.5%. For the same molecule, the IC50 in data set [1] was 0.35 µM. In addition, in data set [4], the EC50 is 8.3 µM. Further, the selectivity ratio in [5] came to 1.

For the molecule `O=C(CN1C(=O)Cc2c([nH]c3ccc(Br)cc23)-c2ccc(Cl)cc21)NCc1ccc(O)cc1`, the Activity in the data set with Trypanosoma brucei was determined as 58%. For the same molecule, the figures for the IC50 in [3] and in [1] were 9 µM and 10 µM, respectively. In addition, the EC50 in [4] was 0.84 µM. Moreover, in [5], the selectivity ratio stood at 238. Besides, the solubility (thermodynamic) at 48 h in data set [6] was less than 4.8 µM.

Turning to `O=C(CN1C(=O)Cc2c([nH]c3ccc(Br)cc23)-c2ccc(Cl)cc21)NCc1ccc(C(F)(F)F)cc1`, the values for the Activity in the data set with Trypanosoma brucei and with Leishmania infantum were 63.5% and 55.4%, respectively. The IC50 in data set [3] came out at 9 µM. In addition, the EC50 in data set [4] stood at 1.8 µM. Further, the selectivity ratio in data set [5] is greater than 18.

On to `O=C(CN1C(=O)Cc2c([nH]c3ccc(Br)cc23)-c2ccc(Cl)cc21)NCc1ccccc1Cl`, for which the Activity in the data set with Trypanosoma brucei stood at 55.3%; in [2], 53.2%. For the same molecule, the IC50 in data set [3] is 11 µM; in [1], 23 µM.

On to `O=C(CN1C(=O)Cc2c([nH]c3ccc(Br)cc23)-c2ccc(Cl)cc21)NCc1ccccn1`, for which the Activity in the data set on Trypanosoma brucei was determined as 75.8%; in the data set on Trypanosoma cruzi, 54.8%; with Leishmania infantum, 95.5%; in [2], 33.8%.

In the case of `O=C(CN1C(=O)Cc2c([nH]c3ccc(Br)cc23)-c2ccc(Cl)cc21)NCc1ccccc1`, the Activity with Trypanosoma brucei turned out to be 45.2%; with Trypanosoma cruzi, 72.8%; in the data set with Leishmania infantum, 50%. For the same molecule, in [4], the EC50 is 0.04 µM. The selectivity ratio in data set [5] is 1410. Besides, the thermodynamic solubility at 48 h in data set [6] was less than 0.49 µM. For the same molecule, the inhibition entry (in the data set with Asteroidea; in data set [7]; in data set [8]; in data set [9]; in data set [10]; in the data set listed under Sus scrofa) was “inactive” in each case. The inhibition entry in data set [11] and in [12] was “inactive” throughout.

As to `O=C(CN1C(=O)Cc2c([nH]c3ccc(Br)cc23)-c2ccc(Cl)cc21)NCc1cccc(Cl)c1`, the Activity in the data set on Trypanosoma brucei was 55.9%. Also, the IC50 amounted to 11 µM in [3] and 17 µM in data set [1]. Also, the EC50 in data set [4] was found to be 1.1 µM. For the same molecule, the selectivity ratio in data set [5] came out at 91.

Consider `COc1ccc(CNC(=O)CN2C(=O)Cc3c([nH]c4ccc(Br)cc34)-c3ccc(Cl)cc32)cc1`, for which the Activity in the data set on Trypanosoma brucei was found to be 53.5%. In addition, the concentration for half-maximal inhibition (IC50) in data set [3] stood at 11 µM; in data set [1], 24 µM. Moreover, the EC50 in [4] is 1 µM. Besides, in [5], the selectivity ratio is 22.
